Our source for the Activity and MST values is ChEMBL document CHEMBL2321702, “Synthesis and antimalarial efficacy of two-carbon-linked, artemisinin-derived trioxane dimers in combination with known antimalarial drugs” (J Med Chem, 2013).

One data set has as its system Mus musculus. Nature of the data set: Toxicity in po dosed C57BL/6J mouse infected with Plasmodium berghei ANKA assessed as average body weight gain measured on day 3 (reference value: 7.7 g). The settings on record: in vivo. In kind it is organism-based.
Data set [1] relates to Plasmodium berghei. The experiment in a line: Antimalarial activity against Plasmodium berghei ANKA infected in C57BL/6J mouse assessed as suppression of blood parasitemia level at 150 mg/kg, po measured on day 3 relative to vehicle-treated control. In kind it is functional. The method in brief:
(§1)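 Single-dose oral monotherapy without adjuvant, at 120 or 150 mg/kg, given by gavage 24 h after infecting male C57BL/6J mice (four per group) with 2×10^7 P. berghei ANKA-parasitized erythrocytes. Blood parasitemia was measured on day 3 relative to vehicle controls. Survival was recorded over a 60-day study.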

In data set [2] the test system is Plasmodium berghei. Nature of the data set: Antimalarial activity against Plasmodium berghei ANKA infected in C57BL/6J mouse assessed as average survival time at 6 mg/kg, po in presence of lumefantrine (reference value: 8.8 days). Format: functional. An outline of the steps: (§2)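 P. berghei ANKA infection (2×10^7 parasitized erythrocytes) in male C57BL/6J mice, four per group. A single oral dose was given 24 h post-infection: trioxane 6 mg/kg plus lumefantrine 18 mg/kg. Day-3 blood parasitemia was compared with vehicle mice, and survival was tracked up to 60 days.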

Data set [3] deals with Plasmodium berghei. The experiment in a line: Antimalarial activity against Plasmodium berghei ANKA infected in C57BL/6J mouse assessed as suppression of blood parasitemia level at 6 mg/kg, po measured on day 3 relative to vehicle-treated control in presence of mefloquine. In kind it is functional. An outline of the steps: (§3)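 Male C57BL/6J mice (5 weeks old, about 20 g; four per group) were infected with P. berghei ANKA (2×10^7 parasitized erythrocytes). After 24 h, each received a single 200 μL oral gavage of trioxane 6 mg/kg plus mefloquine hydrochloride 18 mg/kg in 7:3 Tween:EtOH diluted with water. Blood parasitemia was read on day 3, and survival was followed to day 60 against untreated mice.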

Data set [4] has as its system Plasmodium berghei. Nature of the data set: Antimalarial activity against Plasmodium berghei ANKA infected in C57BL/6J mouse assessed as average survival time at 6 mg/kg, po in presence of Mef-HCl (reference value: 7.3 days). In kind it is functional. The method in brief:
as §3

Data set [5] has as its system Plasmodium berghei. Nature of the data set: Antimalarial activity against Plasmodium berghei ANKA infected in C57BL/6J mouse assessed as suppression of blood parasitemia level at 6 mg/kg, po measured on day 3 relative to vehicle-treated control in presence of lumefantrine. In kind it is functional. The method in brief:
as §2

Data set [6] concerns Plasmodium berghei. Nature of the data set: Antimalarial activity against Plasmodium berghei ANKA infected in C57BL/6J mouse assessed as suppression of blood parasitemia level at 6 mg/kg, po measured on day 3 relative to vehicle-treated control in presence of mef-HCl. In kind it is functional. An outline of the steps: as §3
In data set [7] the test system is Plasmodium berghei. The experiment in a line: Antimalarial activity against Plasmodium berghei ANKA infected in C57BL/6J mouse assessed as average survival time at 150 mg/kg, po (reference value: 8.8 days). Format: functional. An outline of the steps: as §1
Data set [8] has as its system Plasmodium berghei. Nature of the data set: Antimalarial activity against Plasmodium berghei ANKA infected in C57BL/6J mouse assessed as average survival time at 6 mg/kg, po in presence of mefloquine (reference value: 8.8 days). Format: functional. An outline of the steps:
as §3

In data set [9] the test system is Plasmodium berghei. Nature of the data set: Antimalarial activity against Plasmodium berghei ANKA infected in C57BL/6J mouse assessed as average survival time at 120 mg/kg, po (reference value: 7.3 days). In kind it is functional. The method in brief:
as §1

In data set [10] the test system is Plasmodium berghei. The experiment in a line: Antimalarial activity against Plasmodium berghei ANKA infected in C57BL/6J mouse assessed as suppression of blood parasitemia level at 120 mg/kg, po measured on day 3 relative to vehicle-treated control. Format: functional. An outline of the steps:
as §1

Molecules are shown by their SMILES.

In the case of `C#CCO/N=C(/C[C@H]1O[C@@H]2O[C@@]3(C)CC[C@H]4[C@H](C)CC[C@@H]([C@H]1C)[C@@]24OO3)[C@H]1O[C@@H]2O[C@@]3(C)CC[C@H]4[C@H](C)CC[C@@H]([C@H]1C)[C@@]24OO3`, the Activity is 12 g in the data set on Mus musculus; over 99.9% with Plasmodium berghei [1]; over 99.9% with Plasmodium berghei [3]; over 99.9% in the data set with Plasmodium berghei [5]; over 99.9% with Plasmodium berghei [6]. Moreover, the MST stood at 60 days in the data set on Plasmodium berghei [2], 60 days with Plasmodium berghei [4] and 46.8 days with Plasmodium berghei [7].

With `C[C@H]1[C@@H](/C(C[C@H]2O[C@@H]3O[C@@]4(C)CC[C@H]5[C@H](C)CC[C@@H]([C@H]2C)[C@@]35OO4)=N\OC(=O)N(C)C)O[C@@H]2O[C@@]3(C)CC[C@H]4[C@H](C)CC[C@@H]1[C@@]24OO3`, in the data set on Plasmodium berghei [6], the Activity is over 99.9%.

Regarding `CC(=O)O/N=C(/C[C@H]1O[C@@H]2O[C@@]3(C)CC[C@H]4[C@H](C)CC[C@@H]([C@H]1C)[C@@]24OO3)[C@H]1O[C@@H]2O[C@@]3(C)CC[C@H]4[C@H](C)CC[C@@H]([C@H]1C)[C@@]24OO3`, in the data set on Plasmodium berghei [6], the Activity is over 99.9%.

Turning to `COP(=O)(OC)O/N=C(/C[C@H]1O[C@@H]2O[C@@]3(C)CC[C@H]4[C@H](C)CC[C@@H]([C@H]1C)[C@@]24OO3)[C@H]1O[C@@H]2O[C@@]3(C)CC[C@H]4[C@H](C)CC[C@@H]([C@H]1C)[C@@]24OO3`, the MST with Plasmodium berghei [4] was 56 days. Also, in the data set on Plasmodium berghei [6], the Activity is on record as over 99.9%.

With `CCOP(=O)(OCC)O/N=C(/C[C@H]1O[C@@H]2O[C@@]3(C)CC[C@H]4[C@H](C)CC[C@@H]([C@H]1C)[C@@]24OO3)[C@H]1O[C@@H]2O[C@@]3(C)CC[C@H]4[C@H](C)CC[C@@H]([C@H]1C)[C@@]24OO3`, the MST in the data set with Plasmodium berghei [4] amounted to 21.5 days. Also, the Activity in the data set on Plasmodium berghei [6] is recorded as over 99.9%.

Take `CO/N=C(\C[C@H]1O[C@@H]2O[C@@]3(C)CC[C@H]4[C@H](C)CC[C@@H]([C@H]1C)[C@@]24OO3)[C@H]1O[C@@H]2O[C@@]3(C)CC[C@H]4[C@H](C)CC[C@@H]([C@H]1C)[C@@]24OO3`: in the data set with Plasmodium berghei [3], the Activity is listed as over 99.9%. The MST with Plasmodium berghei [8] stood at 37 days.

Turning to `C[C@H]1[C@@H](/C(C[C@H]2O[C@@H]3O[C@@]4(C)CC[C@H]5[C@H](C)CC[C@@H]([C@H]2C)[C@@]35OO4)=N\OCC2CC2)O[C@@H]2O[C@@]3(C)CC[C@H]4[C@H](C)CC[C@@H]1[C@@]24OO3`, the Activity with Plasmodium berghei [3] is over 99.9%. For the same compound, the MST in the data set on Plasmodium berghei [8] stood at 41 days.

In the case of `C[C@H]1[C@@H](/C(C[C@H]2O[C@@H]3O[C@@]4(C)CC[C@H]5[C@H](C)CC[C@@H]([C@H]2C)[C@@]35OO4)=N\OC(C)(C)C)O[C@@H]2O[C@@]3(C)CC[C@H]4[C@H](C)CC[C@@H]1[C@@]24OO3`, the Activity with Plasmodium berghei [3] is on record as over 99.9%.

As for `C[C@H]1[C@@H](C(=O)C[C@H]2O[C@@H]3O[C@@]4(C)CC[C@H]5[C@H](C)CC[C@@H]([C@H]2C)[C@@]35OO4)O[C@@H]2O[C@@]3(C)CC[C@H]4[C@H](C)CC[C@@H]1[C@@]24OO3`, the Activity with Plasmodium berghei [6] is over 99.9%.

On to `C[C@H]1[C@@H](/C(C[C@H]2O[C@@H]3O[C@@]4(C)CC[C@H]5[C@H](C)CC[C@@H]([C@H]2C)[C@@]35OO4)=N\O)O[C@@H]2O[C@@]3(C)CC[C@H]4[C@H](C)CC[C@@H]1[C@@]24OO3`, for which the MST with Plasmodium berghei [4] came out at 52.5 days. In addition, the Activity in the data set on Plasmodium berghei [6] was over 99.9%.

In the case of `CO/N=C(/C[C@H]1O[C@@H]2O[C@@]3(C)CC[C@H]4[C@H](C)CC[C@@H]([C@H]1C)[C@@]24OO3)[C@H]1O[C@@H]2O[C@@]3(C)CC[C@H]4[C@H](C)CC[C@@H]([C@H]1C)[C@@]24OO3`, the Activity in the data set on Mus musculus was 10.7 g; in the data set on Plasmodium berghei [1], 98%; in the data set on Plasmodium berghei [3], over 99.9%; in the data set with Plasmodium berghei [5], over 99.9%; in the data set on Plasmodium berghei [6], over 99.9%. The MST worked out at 26.3 days in the data set on Plasmodium berghei [2], 60 days in the data set on Plasmodium berghei [4], 49 days in the data set with Plasmodium berghei [8] and 8.3 days in the data set on Plasmodium berghei [7].

`C=CCO/N=C(/C[C@H]1O[C@@H]2O[C@@]3(C)CC[C@H]4[C@H](C)CC[C@@H]([C@H]1C)[C@@]24OO3)[C@H]1O[C@@H]2O[C@@]3(C)CC[C@H]4[C@H](C)CC[C@@H]([C@H]1C)[C@@]24OO3`: the Activity in the data set on Plasmodium berghei [1] is on record as over 99%; with Plasmodium berghei [10] it was over 99.9%; in the data set with Plasmodium berghei [3], over 99.9%; in the data set on Plasmodium berghei [5], over 99.9%; in the data set with Plasmodium berghei [6], over 99.9%. For the same compound, the MST was determined as 41.3 days in the data set on Plasmodium berghei [2]; 40.3 days in the data set with Plasmodium berghei [9]; 40.3 days in the data set on Plasmodium berghei [4]; 49 days in the data set with Plasmodium berghei [8]; 46.8 days with Plasmodium berghei [7].

As to `CO[C@H]1O[C@@H]2O[C@@]3(C)CC[C@H]4[C@H](C)CC[C@@H]([C@H]1C)[C@@]24OO3` [ARTEMETHER], the MST in the data set on Plasmodium berghei [2] was found to be 19 days; in the data set on Plasmodium berghei [4], 40 days. The Activity in the data set on Plasmodium berghei [3], in the data set on Plasmodium berghei [5] and in the data set with Plasmodium berghei [6] was over 99.9% each time.
